Laboratory results taken from ChEMBL document CHEMBL3877303 (J Med Chem, 2017).
Blank lines part the entries; values can stand above or below the compound they belong to. Activity calls are given as the source filed them. The calls are words filed in the database; no cut-off is given here.

Assays:
[1] = Cell cycle arrest in human K562 cells assessed as accumulation at G0/G1 phase at 1 uM after 24 hrs by propidium iodide/RNase staining based flow cytometry; assay type: functional
How it was run: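 Cells were exposed to serially diluted compound, then fixed in cold 70% ethanol overnight at -20 °C. They were stained with PI/RNase buffer for DNA-content cell-cycle analysis.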

[2] = biological target: T1, Mast/stem cell growth factor receptor Kit (Homo sapiens, UniProt P10721); conditions: GISTT1, 1 uM
T1 sequence (P10721 whole entry, the tested form may be a part): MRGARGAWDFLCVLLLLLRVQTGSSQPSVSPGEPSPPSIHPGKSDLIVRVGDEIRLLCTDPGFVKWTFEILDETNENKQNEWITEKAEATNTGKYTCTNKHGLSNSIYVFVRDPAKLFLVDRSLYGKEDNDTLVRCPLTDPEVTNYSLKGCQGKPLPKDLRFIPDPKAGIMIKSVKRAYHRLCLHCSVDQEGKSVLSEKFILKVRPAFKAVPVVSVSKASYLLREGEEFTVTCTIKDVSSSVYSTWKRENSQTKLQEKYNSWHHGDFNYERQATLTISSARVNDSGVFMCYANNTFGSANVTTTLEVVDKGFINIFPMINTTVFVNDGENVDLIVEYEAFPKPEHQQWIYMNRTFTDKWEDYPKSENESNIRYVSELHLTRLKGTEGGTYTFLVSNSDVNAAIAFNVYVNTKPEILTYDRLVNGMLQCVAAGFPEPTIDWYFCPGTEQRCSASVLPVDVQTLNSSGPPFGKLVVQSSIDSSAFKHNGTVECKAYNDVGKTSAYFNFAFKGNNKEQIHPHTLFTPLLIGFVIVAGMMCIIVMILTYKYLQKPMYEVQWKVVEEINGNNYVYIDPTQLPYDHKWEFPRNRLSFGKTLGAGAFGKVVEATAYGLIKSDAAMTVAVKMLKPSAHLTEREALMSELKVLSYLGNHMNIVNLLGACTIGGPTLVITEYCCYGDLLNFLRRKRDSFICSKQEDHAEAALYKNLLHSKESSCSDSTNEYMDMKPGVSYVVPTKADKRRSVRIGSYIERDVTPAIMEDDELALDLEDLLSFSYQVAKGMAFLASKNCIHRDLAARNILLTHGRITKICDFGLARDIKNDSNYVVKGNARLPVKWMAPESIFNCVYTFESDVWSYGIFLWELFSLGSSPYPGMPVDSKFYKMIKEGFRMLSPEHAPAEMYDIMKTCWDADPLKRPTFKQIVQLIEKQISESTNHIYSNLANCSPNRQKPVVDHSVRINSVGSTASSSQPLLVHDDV

[3] = biological target: Macrophage colony-stimulating factor 1 receptor (Homo sapiens, UniProt P07333); test: Inhibition of recombinant His-tagged human CSF1R cytoplasmic domain expressed in baculovirus expression system measured after 1 hr by FRET based Z'Lyte assay
Chain of Macrophage colony-stimulating factor 1 receptor (P07333 whole entry, the tested form may be a part): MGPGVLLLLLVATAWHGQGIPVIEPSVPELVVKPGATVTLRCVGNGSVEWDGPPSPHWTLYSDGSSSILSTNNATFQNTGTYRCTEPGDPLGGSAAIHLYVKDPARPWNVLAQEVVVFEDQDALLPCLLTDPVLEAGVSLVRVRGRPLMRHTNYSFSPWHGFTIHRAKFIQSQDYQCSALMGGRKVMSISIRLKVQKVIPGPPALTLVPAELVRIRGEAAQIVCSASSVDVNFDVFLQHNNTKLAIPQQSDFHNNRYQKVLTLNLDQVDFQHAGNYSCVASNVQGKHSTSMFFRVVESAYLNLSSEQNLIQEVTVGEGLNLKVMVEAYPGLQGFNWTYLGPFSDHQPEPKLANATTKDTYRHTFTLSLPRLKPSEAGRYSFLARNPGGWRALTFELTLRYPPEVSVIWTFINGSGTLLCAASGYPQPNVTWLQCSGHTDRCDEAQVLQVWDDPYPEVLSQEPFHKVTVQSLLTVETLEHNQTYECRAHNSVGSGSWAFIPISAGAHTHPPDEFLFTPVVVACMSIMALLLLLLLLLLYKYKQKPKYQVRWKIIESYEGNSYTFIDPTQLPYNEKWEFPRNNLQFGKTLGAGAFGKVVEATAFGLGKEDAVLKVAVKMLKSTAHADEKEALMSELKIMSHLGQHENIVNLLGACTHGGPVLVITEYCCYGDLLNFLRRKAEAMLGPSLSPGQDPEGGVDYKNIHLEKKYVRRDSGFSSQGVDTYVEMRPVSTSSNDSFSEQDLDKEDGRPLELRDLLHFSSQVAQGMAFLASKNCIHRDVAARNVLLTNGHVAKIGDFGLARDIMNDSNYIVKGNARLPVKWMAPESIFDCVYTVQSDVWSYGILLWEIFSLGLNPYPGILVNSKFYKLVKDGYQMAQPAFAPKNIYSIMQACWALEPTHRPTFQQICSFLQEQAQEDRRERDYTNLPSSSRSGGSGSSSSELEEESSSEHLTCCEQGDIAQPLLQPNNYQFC
How it was run: (§1)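 Z'-LYTE FRET biochemical kinase assay run by Invitrogen on selected kinases identified from binding profiling; IC50 from dose-response.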

[4] = biological target: T2, Epithelial discoidin domain-containing receptor 1 (Homo sapiens, UniProt Q08345); test: Inhibition of human GST-tagged DDR1 cytoplasmic domain expressed in baculovirus expression system measured after 1 hr by FRET based Z'Lyte assay; how it was run: as §1
T2 sequence (Q08345 whole entry, the tested form may be a part): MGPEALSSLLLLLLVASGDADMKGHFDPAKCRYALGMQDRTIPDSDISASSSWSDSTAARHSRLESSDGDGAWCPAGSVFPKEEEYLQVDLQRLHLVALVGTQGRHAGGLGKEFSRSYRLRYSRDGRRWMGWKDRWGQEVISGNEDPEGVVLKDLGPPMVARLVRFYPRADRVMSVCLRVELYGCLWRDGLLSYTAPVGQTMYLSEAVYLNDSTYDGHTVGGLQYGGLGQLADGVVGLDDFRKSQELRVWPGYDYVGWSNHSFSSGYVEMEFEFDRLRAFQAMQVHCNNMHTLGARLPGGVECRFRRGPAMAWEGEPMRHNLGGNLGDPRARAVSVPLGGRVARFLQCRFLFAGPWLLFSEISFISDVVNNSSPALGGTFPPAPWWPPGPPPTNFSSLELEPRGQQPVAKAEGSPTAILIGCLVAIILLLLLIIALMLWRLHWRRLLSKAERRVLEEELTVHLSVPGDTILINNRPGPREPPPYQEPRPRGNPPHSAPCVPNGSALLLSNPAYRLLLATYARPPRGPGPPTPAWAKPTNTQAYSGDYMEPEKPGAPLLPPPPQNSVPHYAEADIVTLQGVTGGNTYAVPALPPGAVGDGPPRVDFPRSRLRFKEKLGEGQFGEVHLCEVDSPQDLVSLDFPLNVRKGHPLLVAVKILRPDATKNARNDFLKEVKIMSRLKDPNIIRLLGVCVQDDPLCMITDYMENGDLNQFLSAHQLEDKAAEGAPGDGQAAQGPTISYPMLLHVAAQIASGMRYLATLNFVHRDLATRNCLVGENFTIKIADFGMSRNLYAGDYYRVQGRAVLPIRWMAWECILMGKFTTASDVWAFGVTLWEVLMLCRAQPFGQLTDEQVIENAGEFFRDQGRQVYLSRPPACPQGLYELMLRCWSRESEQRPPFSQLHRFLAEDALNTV

[5] = system: BaF3; test: Inhibition of BCR/ABL p210 fusion protein T315I mutant (unknown origin) expressed in BAF3 cells assessed as growth inhibition measured after 72 hrs by CellTiter-Glo or CCK8 assay; assay type: cell-based; conditions: Homo sapiens
How it was run: (§2)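 BaF3 lines were made by retroviral transduction with kinase-fusion MSCV vectors packaged in HEK293T cells. Cells were selected with puromycin for 48 h, then selected again without IL-3 so growth depends on the introduced kinase. […] They were seeded at 1 to 2.5×10^4 cells/mL with compound dilutions and incubated 72 h. Viability was read by CellTiter-Glo luminescence or CCK-8 absorbance (450/655 nm), normalized to DMSO control; GI50 was curve-fitted from triplicate tests.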

[6] = system: Mast/stem cell growth factor receptor Kit (Homo sapiens), P10721 [V654A]; test: Inhibition of Tel-fused c-KIT V654A mutant (unknown origin) expressed in BAF3 cells assessed as growth inhibition measured after 72 hrs by CellTiter-Glo or CCK8 assay; assay type: cell-based; how it was run: as §2
Chain of Mast/stem cell growth factor receptor Kit (Homo sapiens), P10721 [V654A] (P10721 whole entry V654A, the tested form may be a part): as the sequence (P10721 whole entry, the tested form may be a part) above, with V654A counted along it

[7] = biological target: T3, BCR/ABL p210 fusion protein (Homo sapiens, UniProt A1Z199); test: Inhibition of BCR/ABL p210 fusion protein mediated signaling pathways assessed as reduction in CrkL phosphorylation at Y207 in human K562 cells at 0.01 to 3 uM measured after 2 hrs by immunoblotting; assay type: cell-based
T3 sequence (A1Z199 1-97): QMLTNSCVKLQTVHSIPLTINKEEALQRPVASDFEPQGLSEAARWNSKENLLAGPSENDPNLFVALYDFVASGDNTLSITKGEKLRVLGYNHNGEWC
How it was run: (§3)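 After an ice-cold PBS wash, cells were lysed in RIPA buffer (50 mM Tris pH 8.0) with protease and phosphatase inhibitors, and protein was quantified by BCA. Lysates were run on SDS-PAGE, transferred to PVDF and blocked in 5% milk/TBST. Phospho- and total proteins were probed by immunoblot with ECL detection; β-actin served as loading control.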

[8] = biological target: T3, BCR/ABL p210 fusion protein; test: Inhibition of BCR/ABL p210 fusion protein mediated signaling pathways assessed as reduction in CrkL phosphorylation at Y207 in human KU812 cells at 0.01 to 3 uM measured after 2 hrs by immunoblotting; assay type: cell-based; how it was run: as §3
[9] = biological target: T3, BCR/ABL p210 fusion protein; test: Inhibition of BCR/ABL p210 fusion protein mediated signaling pathways assessed as reduction in ERK phosphorylation at T202/Y204 in human MEG01 cells at 0.01 to 3 uM measured after 2 hrs by immunoblotting; assay type: cell-based; conditions: MEG-01; how it was run: as §3
[10] = biological target: T1, Mast/stem cell growth factor receptor Kit; test: Inhibition of c-KIT autophosphorylation at Y703 in human GISTT1 cells at 0.03 to 10 uM measured after 2 hrs by immunoblotting; assay type: cell-based; how it was run: as §3
[11] = biological target: T1, Mast/stem cell growth factor receptor Kit; test: Inhibition of c-KIT autophosphorylation at Y719 in human GISTT1 cells at 0.03 to 10 uM measured after 2 hrs by immunoblotting; assay type: cell-based; how it was run: as §3
[12] = biological target: T1, Mast/stem cell growth factor receptor Kit; test: Inhibition of c-KIT autophosphorylation at Y719 in human GIST882 cells at 0.01 to 3 uM measured after 2 hrs by immunoblotting; assay type: cell-based; how it was run: as §3
[13] = biological target: T1, Mast/stem cell growth factor receptor Kit; test: Inhibition of c-KIT autophosphorylation at Y823 in human GIST882 cells at 0.01 to 3 uM measured after 2 hrs by immunoblotting; assay type: cell-based; how it was run: as §3
[14] = biological target: T1, Mast/stem cell growth factor receptor Kit; test: Inhibition of c-KIT mediated signaling pathways assessed as reduction in S6K phosphorylation at T389 in human GISTT1 cells at 0.03 to 10 uM measured after 2 hrs by immunoblotting; assay type: cell-based; how it was run: as §3
[15] = biological target: T1, Mast/stem cell growth factor receptor Kit; test: Inhibition of c-KIT mediated signaling pathways assessed as reduction in S6 phosphorylation at S235/236 in human GISTT1 cells at 0.03 to 10 uM measured after 2 hrs by immunoblotting; assay type: cell-based; how it was run: as §3
[16] = Tmax in Sprague-Dawley rat at 1 mg/kg, iv; assay type: ADME, organism-based; conditions: in vivo
How it was run: (§4)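 Male Sprague-Dawley rats, 6-8 weeks old, fasted overnight, dosed iv or po. Jugular vein blood (~0.2 mL, heparin) sampled at 1 min to 8 h (iv) or 5 min to 24 h (po). Plasma separated by centrifugation at 2-8 °C and stored at -80 °C before analysis.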

[17] = Tmax in Sprague-Dawley rat at 10 mg/kg, po; assay type: ADME, organism-based; conditions: in vivo; how it was run: as §4
[18] = system: K562; test: Anticancer activity against human K562 cells xenografted in nu/nu mouse assessed as reduction in tumor progression administered daily via oral gavage measured 28 days post compound treatment; assay type: functional, cell-based
How it was run: (§5)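 Female nu/nu mice received ten million K562 cells subcutaneously in the right flank, in PBS mixed 1:1 with Matrigel. Daily oral gavage began at 200-400 mm³ tumor size, with 4 or 5 mice per group. Dosing was 25, 50 or 100 mg/kg/d or vehicle (0.5% methylcellulose/0.4% Tween80) for 28 days. Body weight and tumor size were normalized to initial values, and final tumor weight was recorded. Data are mean ± SEM.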

[19] = system: K562; test: Induction of apoptosis in human K562 cells xenografted in nu/nu mouse administered daily via oral gavage measured 28 days post compound treatment by TUNEL staining based assay; assay type: functional, cell-based
How it was run: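 K562 xenograft tumors from daily orally dosed mice were fixed in 10% neutral-buffered formalin and paraffin-embedded. Six-micron sections were TUNEL-stained to detect apoptotic nuclei.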

[20] = Anticancer activity against human K562 cells xenografted in nu/nu mouse assessed as tumor weight at 25 mg/kg administered via oral gavage measured after 28 days (reference value: 6.75 g); assay type: functional; how it was run: as §5
[21] = Anticancer activity against human K562 cells xenografted in nu/nu mouse assessed as tumor weight at 50 mg/kg administered via oral gavage measured after 28 days (reference value: 6.75 g); assay type: functional; how it was run: as §5
[22] = biological target: Tyrosine-protein kinase Lck (Homo sapiens, UniProt P06239); conditions: BaF3
Chain of Tyrosine-protein kinase Lck (P06239 2-509 limits assumed): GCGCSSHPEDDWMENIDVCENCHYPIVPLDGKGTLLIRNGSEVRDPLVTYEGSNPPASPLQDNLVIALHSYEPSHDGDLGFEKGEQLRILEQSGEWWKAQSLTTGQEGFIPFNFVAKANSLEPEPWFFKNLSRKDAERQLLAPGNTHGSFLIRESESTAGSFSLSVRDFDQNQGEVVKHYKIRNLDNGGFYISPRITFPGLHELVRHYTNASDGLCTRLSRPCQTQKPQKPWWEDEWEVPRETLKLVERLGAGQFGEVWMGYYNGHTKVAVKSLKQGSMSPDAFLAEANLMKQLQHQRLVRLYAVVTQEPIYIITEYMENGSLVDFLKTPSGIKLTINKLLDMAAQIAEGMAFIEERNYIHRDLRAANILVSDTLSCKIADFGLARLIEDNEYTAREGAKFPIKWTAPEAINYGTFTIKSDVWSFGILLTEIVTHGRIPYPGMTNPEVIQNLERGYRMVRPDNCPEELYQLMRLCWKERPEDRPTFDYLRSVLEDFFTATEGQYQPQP

[23] = biological target: T2, Epithelial discoidin domain-containing receptor 1; test: Inhibition of human GST-tagged DDR1 cytoplasmic domain expressed in baculovirus expression system assessed as residual activity at 1 uM by KINOMEscan binding assay relative to control
[24] = Anticancer activity against human GISTT1 cells xenografted in nu/nu mouse assessed as tumor growth inhibition at 100 mg/kg, po administered daily via oral gavage measured 21 days post compound treatment relative to vehicle-treated control; conditions: 504 h, read-out: GI

inhibition [2]: Active
SMILES: Cc1ccc(NC(=O)c2ccc(CN3CCN(C)CC3)cc2)cc1Nc1nccc(-c2cccnc2)n1 [IMATINIB]
Activity [1]: Active

IC50 [3]: 0.227 µM
IC50 [4]: 0.116 µM
GI50 [5]: > 10 µM
GI50 [6]: 1.84 µM
inhibition [7]: Active
inhibition [8]: Active
inhibition [9]: Active
inhibition [10]: Active
inhibition [11]: Active
inhibition [12]: Active
inhibition [13]: Active
inhibition [14]: Active
inhibition [15]: Active
Tmax [16]: 1.02 min
Tmax [17]: 6 h
GI50 [22]: 0.386 µM
Activity [23]: 0.35%
SMILES: Cc1ccc(C(=O)N2CCC(Oc3cc(NC(=O)c4ccc(CN5CCN(C)CC5)c(C(F)(F)F)c4)ccc3C)CC2)cn1
TGI [18]: Dose-dependent effect
Activity [19]: Dose-dependent effect
Activity [20]: 7.46 g
Activity [21]: 6.51 g
inhibition in vivo at 100 mg/kg [24]: 46.5%
